According to ChEMBL document CHEMBL1933033, “Cytotoxic withanolide constituents of Physalis longifolia” (J Nat Prod, 2011):

How the values were obtained:
B16-F10 = assay: Cytotoxicity against mouse B16F10 cells after 72 hrs by MTS assay; format: functional, cell-based; conditions: B16-F10, 72 h
Summary of the method: (§1)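 MTS viability assay on HNSCC (JMAR, MDA-1986), melanoma (B16F10, SKMEL-28) and normal fetal fibroblast (MRC-5) cells. Pure compounds tested at ten concentrations from 50 nM to 20 μM. IC50 values derived from the concentration series.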

SK-MEL-28 = assay: Cytotoxicity against human SK-MEL-28 cells after 72 hrs by MTS assay; format: functional, cell-based; conditions: SK-MEL-28, 72 h; summary of the method: as §1
[1] = Cytotoxicity against human JMAR cells after 72 hrs by MTS assay; format: functional, cell-based; summary of the method: as §1
[2] = Cytotoxicity against human MDA1986 cells after 72 hrs by MTS assay; format: functional, cell-based; conditions: MDA1986, 72 h; summary of the method: as §1
[3] = Cytotoxicity against human […] cells after 72 hrs by MTS assay; format: cell-based; summary of the method: as §1

| Compound | IC50 (B16-F10) [µM] | IC50 (SK-MEL-28) [µM] | IC50 [1] [µM] | IC50 [2] [µM] | IC50 [3] [µM] |
| --- | --- | --- | --- | --- | --- |
| CC1=C(CO)C(=O)O[C@@H]([C@@H](C)[C@H]2CC[C@H]3[C@@H]4C[C@H]5O[C@]56[C@@H](O)C=CC(=O)[C@]6(CO)[C@H]4CC[C@]23C)C1 | > 10 | 5.1 | 5.3 | 3.3 | > 10 |
| CC(=O)OCC1=C(C)C[C@H]([C@@H](C)[C@H]2CC[C@H]3[C@@H]4C[C@H]5O[C@]56[C@@H](OC(C)=O)C=CC(=O)[C@]6(COC(C)=O)[C@H]4CC[C@]23C)OC1=O | 0.067 | 0.54 | 0.16 | 0.91 | 0.58 |
| CC(=O)OCC1=C(C)C[C@H]([C@@H](C)[C@H]2CC[C@H]3[C@@H]4C[C@H]5O[C@]56[C@@H](OC(C)=O)C=CC(=O)[C@]6(CO)[C@H]4CC[C@]23C)OC1=O | 0.098 | 0.81 | 0.14 | 2.2 | 0.41 |
| CC(=O)OC[C@]12C(=O)C=C[C@H](OC(C)=O)[C@]13O[C@@H]3C[C@H]1[C@@H]3CC[C@H]([C@H](C)[C@H]4CC(C)=C(C)C(=O)O4)[C@@]3(C)CC[C@@H]12 | 0.13 | 0.27 | 0.24 | 0.11 | 0.51 |
| CC(=O)OC[C@]12C(=O)C=C[C@H](O)[C@]13O[C@@H]3C[C@H]1[C@@H]3CC[C@H]([C@H](C)[C@H]4CC(C)=C(C)C(=O)O4)[C@@]3(C)CC[C@@H]12 | 0.19 | 0.64 | 0.12 | 0.49 | 0.16 |
| CC1=C(CO)C(=O)O[C@@H]([C@@H](C)[C@H]2CC[C@H]3[C@@H]4C[C@H]5O[C@]56[C@@H](O)C=CC(=O)[C@]6(CO)[C@H]4[C@@H](O)C[C@]23C)C1 | 0.49 | 3 | 0.77 | 2.6 | 3.6 |
| CO[C@H]1CC(=O)[C@]2(C)[C@H]3CC[C@]4(C)[C@@H]([C@H](C)[C@H]5CC(C)=C(CO)C(=O)O5)CC[C@H]4[C@@H]3C[C@H]3O[C@]32[C@H]1O | > 10 | > 10 | > 10 | > 10 | > 10 |
| CC1=C(CO)C(=O)O[C@@H]([C@@H](C)[C@H]2CC[C@H]3[C@@H]4C[C@H]5O[C@]56[C@@H](O)CCC(=O)[C@]6(C)[C@H]4CC[C@]23C)C1 | > 10 | > 10 | > 10 | > 10 | > 10 |
| CC1=C(CO)C(=O)O[C@@H]([C@@H](C)[C@H]2CC[C@H]3[C@@H]4C[C@@H]5O[C@@H]6CC(=O)[C@](C)([C@H]4CC[C@]23C)[C@@]5(O)[C@H]6O)C1 | > 10 | > 10 | > 10 | > 10 | > 10 |
| CC1=C(CO)C(=O)O[C@@H]([C@@H](C)[C@H]2CC[C@H]3[C@@H]4C[C@H]5O[C@]56[C@@H](O)[C@@H](OS(=O)(=O)O)CC(=O)[C@]6(C)[C@H]4CC[C@]23C)C1 | 0.18 | 5.1 | 0.48 | 0.27 | 1.4 |
| CC1=C(CO[C@@H]2O[C@H](CO)[C@@H](O)[C@H](O)[C@H]2O)C(=O)O[C@@H]([C@@H](C)[C@H]2CC[C@H]3[C@@H]4C[C@H]5O[C@]56[C@@H](O)C=CC(=O)[C@]6(C)[C@H]4CC[C@]23C)C1 [SITOINDOSIDE IX] | 3.7 | 8.3 | 4.2 | > 10 | 5.2 |
| CC1=C(CO)C(=O)O[C@@H]([C@@H](C)[C@H]2CC[C@H]3[C@@H]4C[C@H]5O[C@]56[C@@H](O)[C@@H](O)CC(=O)[C@]6(C)[C@H]4CC[C@]23C)C1 [VISCOSALACTONE B] | > 10 | > 10 | > 10 | > 10 | > 10 |
| CC1=C(CO)C(=O)O[C@@H]([C@@H](C)[C@H]2CC[C@H]3[C@@H]4C[C@H]5O[C@]56[C@@H](O)C=CC(=O)[C@]6(C)[C@H]4CC[C@]23C)C1 [WITHAFERIN A] | 0.29 | 4 | 2 | 0.8 | 0.2 |
| CC1=C(C)C(=O)O[C@@H]([C@@H](C)[C@H]2CC[C@H]3[C@@H]4C[C@H]5O[C@]56[C@@H](O)C=CC(=O)[C@]6(CO)[C@H]4CC[C@]23C)C1 [WITHALONGOLIDE B] | 0.2 | 3.9 | 0.17 | 1.3 | 0.4 |
| CO[C@H]1CC(=O)[C@]2(CO)[C@H]3CC[C@]4(C)[C@@H]([C@H](C)[C@H]5CC(C)=C(CO)C(=O)O5)CC[C@H]4[C@@H]3C[C@H]3O[C@]32[C@H]1O [WITHALONGOLIDE D] | 3.2 | 9.3 | 4.7 | > 10 | 6.5 |
| CO[C@H]1CC(=O)[C@]2(C)[C@@H]3[C@@H](C[C@H]4O[C@]42[C@H]1O)[C@@H]1CC[C@H]([C@H](C)[C@H]2CC(C)=C(CO)C(=O)O2)[C@@]1(C)C[C@@H]3O [WITHALONGOLIDE E] | 5.6 | > 10 | > 10 | 8.3 | 7.3 |
| CC1=C(CO)C(=O)O[C@@H]([C@@H](C)[C@H]2CC[C@H]3[C@@H]4CC=C5C=CC(=O)[C@]5(C)[C@H]4CC[C@]23C)C1 [WITHALONGOLIDE F] | > 10 | > 10 | > 10 | > 10 | > 10 |
| CC1=C(CO)C(=O)O[C@@H]([C@@H](C)[C@H]2CC[C@H]3[C@@H]4C[C@H]5O[C@]56[C@@H](O)[C@@H](OS(=O)(=O)O)CC(=O)[C@]6(CO)[C@H]4CC[C@]23C)C1 [WITHALONGOLIDE G] | 1.3 | 4.8 | 2.3 | 2 | 3.3 |
| CC1=C(CO[C@@H]2O[C@H](CO)[C@@H](O[C@@H]3O[C@@H](C)[C@H](O)[C@@H](O)[C@H]3O)[C@H](O)[C@H]2O)C(=O)O[C@@H]([C@@H](C)[C@H]2CC[C@H]3[C@@H]4C[C@H]5O[C@]56[C@@H](O)C=CC(=O)[C@]6(C)[C@H]4CC[C@]23C)C1 [WITHALONGOLIDE H] | > 10 | > 10 | 8.2 | 8.1 | 8.7 |
| CC1=C(CO)C(=O)O[C@@H]([C@@H](C)[C@H]2CC[C@H]3[C@@H]4CC=C5C[C@@H](O[C@@H]6O[C@H](CO)[C@@H](O)[C@H](O)[C@H]6O)CC(=O)[C@]5(CO)[C@H]4CC[C@]23C)C1 [WITHALONGOLIDE I] | > 10 | > 10 | > 10 | > 10 | > 10 |
| CC1=C(CO[C@@H]2O[C@H](CO)[C@@H](O)[C@H](O)[C@H]2O)C[C@H]([C@@H](C)[C@H]2CC[C@H]3[C@@H]4CC=C5C[C@@H](O)C[C@H](O)[C@]5(CO)[C@H]4CC[C@]23C)OC1=O [WITHALONGOLIDE J] | > 10 | > 10 | > 10 | > 10 | > 10 |
| CC1=C(CO[C@@H]2O[C@H](CO)[C@@H](O)[C@H](O)[C@H]2O)C[C@H]([C@@H](C)[C@H]2CC[C@H]3[C@@H]4C[C@H](O)C5=C(C(=O)C[C@H](O)C5)[C@H]4CC[C@]23C)OC1=O [WITHALONGOLIDE L] | > 10 | > 10 | > 10 | > 10 | > 10 |
| CC1=C(CO[C@@H]2O[C@H](CO)[C@@H](O)[C@H](O)[C@H]2O)C[C@H]([C@@H](C)[C@H]2CC[C@H]3[C@@H]4CCC5=C(C(=O)C[C@H](O)C5)[C@H]4CC[C@]23C)OC1=O [WITHALONGOLIDE M] | > 10 | > 10 | > 10 | > 10 | > 10 |
| CC1=C(CO[C@@H]2O[C@H](CO)[C@@H](O)[C@H](O)[C@H]2O)C[C@H]([C@@H](C)[C@H]2CC[C@H]3[C@@H]4CC(=O)C5=C(CC[C@@H](O)C5)[C@H]4CC[C@]23C)OC1=O [WITHALONGOLIDE N] | > 10 | > 10 | > 10 | > 10 | > 10 |
| CC1=C(CO[C@@H]2O[C@H](CO)[C@@H](O)[C@H](O)[C@H]2O)C[C@H]([C@@H](C)[C@H]2CC[C@H]3[C@@H]4C[C@H](O)c5cccc(O)c5[C@H]4CC[C@]23C)OC1=O [WITHALONGOLIDESAPONIN] | > 10 | > 10 | > 10 | > 10 | > 10 |
